Data: ChEMBL document CHEMBL1133665, “Secondary amides of (R)-3,3,3-trifluoro-2-hydroxy-2-methylpropionic acid as inhibitors of pyruvate dehydrogenase kinase” (J Med Chem, 2000)
Calls of active or inactive are those of the source. No cut-off for these calls is given here.

Legend:
Rattus norvegicus [1] = assay: In vivo %control of lactate in normal Sprague-Dawley rats after 2 hr at a dose of 100 umol/Kg; Not active; type: functional, organism-based
How it was run: (§1)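 Male Sprague-Dawley rats, about 200 g, randomly assigned to groups (n = 6/group) and fasted 24 h. Single oral dose of compound in 0.5% carboxymethylcellulose/0.2% Tween-80 (1 mL/100 g), or vehicle alone. Blood taken 2 h post-dose into heparin/fluoride tubes; lactate measured on a biochemistry analyzer. Expressed as percent of vehicle control; groups compared by two-tailed unpaired t-test.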

[2] = molecular target: Pyruvate dehydrogenase kinase (Rattus norvegicus, UniProt Q63065+A6IPZ9+Q64536+O54937); assay: Inhibitory activity tested against Pyruvate Dehydrogenase Kinase (PDHK) receptor from rats.; type: protein assay
How it was run: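 Commercial PDH complex used as the kinase-containing preparation. PDHK inhibition read spectrophotometrically as NADH production at 340 nm, measured with and without ATP. IC50 ± standard error, from purified substances.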

Rattus norvegicus [3] = assay: In vivo %control of lactate in normal Sprague-Dawley rats after 2 hr at a dose of 30 umol/Kg; not active; type: functional, organism-based; how it was run: as §1
Rattus norvegicus [4] = assay: In vivo %control of lactate in normal Sprague-Dawley rats after 2 hr at a dose of 3 umol/Kg; type: functional; how it was run: as §1
Rattus norvegicus [5] = assay: In vivo %control of lactate in normal Sprague-Dawley rats after 2 hr at a dose of 1 umol/Kg; type: functional
How it was run: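 Male Sprague-Dawley rats, about 200 g, randomly assigned to groups (n = 6/group), fasted 24 h, then given compound orally in 0.5% carboxymethylcellulose with 0.2% Tween-80 (1 mL/100 g body weight) or vehicle alone. Blood drawn 2 h post-dose into heparin/fluoride tubes. Lactate measured on a dual-channel biochemistry analyzer and expressed as percent of vehicle control. Unpaired two-tailed t-test.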

Homo sapiens = organism: Homo sapiens; assay: Effective concentration required to increase the oxidation of lactate in cellular assay using Human Skin Fibroblasts; type: functional
How it was run: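 Human fibroblasts harvested with trypsin 2-4 days post-confluence and assayed in suspension ((3.5-5) × 10^5 cells per tube) with test compound or solvent control. Equilibrated at 37 °C, then started with DMEM-S containing 25 µM lactate and 0.2 µCi/mL d,l-[1-14C]lactate. Gassed with 95% O2/5% CO2 and shaken 25 min at 37 °C. Stopped with TCA; released 14CO2 trapped and counted by scintillation. EC50 ± standard error.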

Rattus norvegicus [6] = assay: In vivo %control of lactate in normal Sprague-Dawley rats after 2 hr at a dose of 10 umol/Kg; type: functional; how it was run: as §1
Rattus norvegicus [7] = assay: In vivo %control of lactate in normal Sprague-Dawley rats after 2 hr at a dose of 100 umol/Kg; type: functional; how it was run: as §1
Rattus norvegicus [8] = assay: In vivo %control of lactate in normal Sprague-Dawley rats after 2 hr at a dose of 30 umol/Kg; type: functional; how it was run: as §1

Compound	IC50 [2] [µM]	NA (Rattus norvegicus [1])	NA (Rattus norvegicus [3])	Control (Rattus norvegicus [4]) [%]	Control (Rattus norvegicus [5]) [%]	EC50 (Homo sapiens) [µM]	Control (Rattus norvegicus [6]) [%]	Control (Rattus norvegicus [7]) [%]	Control (Rattus norvegicus [8]) [%]
C[C@@H]1CN(C(=O)[C@@](C)(O)C(F)(F)F)CCN1C(=O)c1cccc2ccccc12	0.07	inactive							
C[C@@H]1CN(C(=O)[C@@](C)(O)C(F)(F)F)[C@@H](C)CN1Cc1ccccc1	0.082		inactive						
O=C([O-])C(Cl)Cl.[Na+] [SODIUM DICHLOROACETATE]	> 1000				70				

More lines, main results first:

IC50 [2] [µM]	Compound	NA (Rattus norvegicus [1])	NA (Rattus norvegicus [3])	Control (Rattus norvegicus [4]) [%]	Control (Rattus norvegicus [5]) [%]	EC50 (Homo sapiens) [µM]	Control (Rattus norvegicus [6]) [%]	Control (Rattus norvegicus [7]) [%]	Control (Rattus norvegicus [8]) [%]
0.016	C[C@@H]1CN(C(=O)[C@@](C)(O)C(F)(F)F)[C@@H](C)CN1C(=O)c1ccc(C#N)cc1			90	87	0.057	74		
0.079	C[C@@H]1CN(C(=O)[C@@](C)(O)C(F)(F)F)CCN1C(=O)c1ccc(C#N)cc1					0.25	90	67	60
